Compound activity (PubChem BioAssay)
Runt-CBFb FRET = inhibitors of RUNX1 Runt–CBFb binding, primary screen, biochemical, FRET, Cerulean-Runt, Venus-CBFb, uHTS. Runt-related transcription factor 1 (Homo sapiens) + Core-binding factor subunit beta …. 220,000 compounds, 0.46% hits. AID 1496, 2009. Cerulean-Runt/Venus-CBFb FRET ratio 530/480, 1 h. inhibition, % at 20 µM;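 active = inhibition over about 50% at 20 µM in the single-dose screen, limit read from the data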;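 note: 0% = DMSO wells and 100% = excess unlabeled CBFb competitor control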
Target sequence (Q01196 whole entry, looked up): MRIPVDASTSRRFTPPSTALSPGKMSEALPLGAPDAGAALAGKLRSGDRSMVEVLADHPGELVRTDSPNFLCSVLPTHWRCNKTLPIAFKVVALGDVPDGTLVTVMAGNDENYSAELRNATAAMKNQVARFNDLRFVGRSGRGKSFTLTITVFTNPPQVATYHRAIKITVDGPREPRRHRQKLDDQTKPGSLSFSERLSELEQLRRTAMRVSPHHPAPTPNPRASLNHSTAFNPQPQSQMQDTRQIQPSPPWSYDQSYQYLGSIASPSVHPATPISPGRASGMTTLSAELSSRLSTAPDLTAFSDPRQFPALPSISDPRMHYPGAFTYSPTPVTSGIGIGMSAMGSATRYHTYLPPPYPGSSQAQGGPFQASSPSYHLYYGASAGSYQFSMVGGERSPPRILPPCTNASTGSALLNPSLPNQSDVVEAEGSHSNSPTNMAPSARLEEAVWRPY
Target sequence (Q13951 whole entry, looked up): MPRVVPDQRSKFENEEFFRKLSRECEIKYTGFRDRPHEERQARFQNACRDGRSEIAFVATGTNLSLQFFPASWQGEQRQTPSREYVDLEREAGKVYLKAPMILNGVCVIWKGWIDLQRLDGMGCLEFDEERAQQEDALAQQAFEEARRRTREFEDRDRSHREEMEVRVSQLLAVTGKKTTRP
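Assay system: Cerulean-tagged RUNX1 Runt domain (FRET donor) fusion protein / Amount: 100 nM each of Venus-CBFb and Cerulean-Runt domain / Medium: Tris buffer pH 7.5 with salts and BSA / Also added: Venus-CBFb 100 nM / Schedule: 1 h complex formation plus 1 h compound treatment, room temperature / Signal: FRET fluorescence / Read-out: loss of energy transfer signal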
MEX-5 binding = MEX-5 zinc finger RNA-binding disruptors – biochemical, C. elegans, fluorescence polarization, MLPCN library, primary screen | MEX-5/FITC-TCR2 RNA binding; stronger effect = lower value | activity score (negative = inhibition of binding), % at 10 µM | 300,000 compounds, 0.38% hits | AID 1832, 2009;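 active = inhibition past about -25% in most replicates, and total fluorescence under double the plate's negative control median, limit read from the data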;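 note: 0% = DMSO and -100% = 5 µM competing unlabeled TCR2 RNA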
RanGTP-Impb inh = inhibitors of RanGTP-importin-beta interaction, primary screen, biochemical, FRET, CFP-Ran, YFP-importin-beta, homogeneous; Ran GTPase (GTP-bound) - importin-beta complex; cell-free CFP-Ran/YFP-importin-beta FRET ratio; inhibition, % (concentration not given with the values); 300,000 compounds, 1.1% hits; AID 2216, 2009;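 active = more than half of the replicate wells show a fall in the fluorescence ratio signal beyond about 16%, limit read from the data, passing the limit was not always enough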;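 note: 0% = DMSO wells and 100% = Ran loaded with GDP instead of GTP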
proKLK7 act = proKLK7 zymogen activators, primary screen, biochemical, fluorescence intensity. Kallikrein-7 (Homo sapiens), P49862. purified proKLK7, EDANS-DABCYL substrate fluorescence; 100% is mature enzyme control, 0% vehicle. activation, % at 7 µM. 370,000 compounds, 0.9% hits;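 active = activation above the mean of all tested compounds plus 3 SD, computed per campaign excluding outliers beyond control limits, cut at about 13% in these data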
Runt-SMMHC FRET = inhibitors of RUNX1 Runt–CBFb-SMMHC binding, primary screen, biochemical, FRET, Cerulean-Runt, Venus-CBFb-SMMHC, uHTS; Cerulean-Runt/Venus-CBFb-SMMHC FRET ratio 530/480, 1 h; 220,000 compounds, 0.74% hits; inhibition, % at 20 µM;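 active = mean inhibition across duplicate retests at 20 µM reaching about 50%, limit read from the data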;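 note: 0% = DMSO wells and 100% = wells with excess untagged CBFb-SMMHC; inhibitors lower the FRET ratio by blocking Runt binding to CBFb-SMMHC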
KLK7 act conf = proKLK7 zymogen activators, confirmation, biochemical, fluorescence intensity, triplicate | shares compounds with proKLK7 act | purified proKLK7, EDANS-DABCYL substrate fluorescence; scaled: vehicle 0, mature enzyme 100 | activation, % at 7 µM | 3,200 compounds, 68% hits | AID 686949, 2013;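 active = activation, as change over the incubation, above the mean of all tested compounds plus 3 SD, cut at about 13% in these data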
EDANS-DABCYL int = EDANS-DABCYL substrate optical interference, artefact control for kallikrein-7 zymogen activator project, biochemical, fluorescence intensity, high throughput; no enzyme, 4 h; solvent 0%, active enzyme control 100%; shares compounds with proKLK7 act; 3,200 compounds, 80% hits; activation, % at 7 µM;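 active = activation above the all-compound mean plus 3 SD, ignoring values outside control-based bounds, cut at about 4.8% in these data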;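 note: value is the 4 h activation minus the activation read at time zero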
* hit, by the source's call. In the library only some 2.1% were active in any assay of this set; here they are far more common.

`CC1CCN(CCCNC(=O)c2cc3c(s2)-c2ccccc2OC3)CC1` gave MEX-5 binding 1, RanGTP-Impb inh -1, proKLK7 act 75*, KLK7 act conf 74* and EDANS-DABCYL int 74*.
`CCN1C(=O)c2cccc3c(S(=O)(=O)N(C(C)=O)c4ccc(OC(C)=O)cc4)ccc1c23` gave proKLK7 act -175.
Screening CC(C)(C)CC(=O)Nc1cccc(-c2cn3cccnc3n2)c1 returned Runt-CBFb FRET 1, MEX-5 binding 0, proKLK7 act 25*, Runt-SMMHC FRET 2, KLK7 act conf 16* and EDANS-DABCYL int 19*.
CCc1nc(SCC(=O)N2CCc3cc(OC)c(OC)cc3C2)c(C#N)cc1C was read as MEX-5 binding 0, RanGTP-Impb inh 2, proKLK7 act 13*, KLK7 act conf 1 and EDANS-DABCYL int 0.
O=C(COc1ccc2oc(-c3ccco3)cc(=O)c2c1)N1CCCCC1 was read as Runt-CBFb FRET -2, MEX-5 binding 1, RanGTP-Impb inh inconclusive, proKLK7 act 61*, Runt-SMMHC FRET -1, KLK7 act conf 60* and EDANS-DABCYL int 60*.
`CCOc1ccc(-c2nnn(CC(=O)N3CCCC(C)C3)n2)cc1` (centres undefined) gave Runt-CBFb FRET 0, MEX-5 binding 3, RanGTP-Impb inh 2, proKLK7 act 0 and Runt-SMMHC FRET -3.
Screening CN1[C@@H](Cc2ccccc2)COc2cccc(F)c2S1(=O)=O returned proKLK7 act 0.
Cc1[nH]c2ccccc2c1C(=O)C(=O)NCc1ccco1 was read as Runt-CBFb FRET 1, MEX-5 binding 0, RanGTP-Impb inh -2, proKLK7 act 0 and Runt-SMMHC FRET -2.
`CCCOC(=O)c1ccc(Oc2coc3c(CN(CC)CC)c(O)ccc3c2=O)cc1` gave Runt-CBFb FRET -2, MEX-5 binding 1, RanGTP-Impb inh -3, proKLK7 act 60*, Runt-SMMHC FRET 6, KLK7 act conf -65 and EDANS-DABCYL int 48*.
`COc1c2c(c(OC)c3c1c(=O)c1ccccc1n3C)OCO2` gave proKLK7 act 1.
For COc1ccc(C(=O)NCCNc2nc3cc(C)cc(C)c3cc2C#N)cc1 the results were proKLK7 act -3.
Screening COCCCn1c(C(=O)NCCC2=CCCCC2)cc2c(=O)n3cccc(C)c3nc21 returned MEX-5 binding 1, RanGTP-Impb inh -2 and proKLK7 act -3.
Screening Nc1ccc(-c2nc3c(ccc4ccccc43)[nH]2)cc1 returned MEX-5 binding -3, RanGTP-Impb inh -1, proKLK7 act 54*, KLK7 act conf 74* and EDANS-DABCYL int 74*.
Screening COc1ccc(N=c2oc3cc(O)ccc3cc2C(=O)NCC2CCCO2)cc1 (centres undefined) returned Runt-CBFb FRET 82*, MEX-5 binding 3, RanGTP-Impb inh 173*, proKLK7 act 16*, Runt-SMMHC FRET 64*, KLK7 act conf 8 and EDANS-DABCYL int 11*.
Screening C[C@@H]1CN([C@@H](C)CO)C(=O)c2c(c3ccccc3n2C)-c2ccccc2CO[C@H]1CN(C)C(=O)[C@H](Cc1ccccc1)N(C)C returned proKLK7 act 0.
`CC(C)C(=O)Nc1ccc(-c2nnc(-c3ccccc3)o2)cc1` gave MEX-5 binding -1, RanGTP-Impb inh 4 and proKLK7 act 0.
COc1ccc(-c2ccnc3ncnn23)cc1 was read as Runt-CBFb FRET 0, MEX-5 binding 1, RanGTP-Impb inh 0, proKLK7 act 33*, Runt-SMMHC FRET 1, KLK7 act conf 27* and EDANS-DABCYL int 35*.
For CCOC(=O)C1=NOC2(C1)C(=O)Nc1c(Cl)cccc12 (centres undefined) the results were proKLK7 act 1.
Screening C=CCn1c(=O)c(C#N)cc2c(=O)n3ccccc3nc21 returned Runt-CBFb FRET 10, MEX-5 binding -4, RanGTP-Impb inh 75*, proKLK7 act 39*, Runt-SMMHC FRET 79*, KLK7 act conf 67* and EDANS-DABCYL int 83*.
Screening O=C(Nc1nc2ccccc2[nH]1)c1cc2ccccc2o1 returned Runt-CBFb FRET -2, MEX-5 binding -1, RanGTP-Impb inh 0, proKLK7 act 16*, Runt-SMMHC FRET -2, KLK7 act conf 44* and EDANS-DABCYL int 44*.
O=C(N/N=C/c1cc2c(cc1Br)OCO2)c1c[nH]c2ccccc12 was read as Runt-CBFb FRET 0, MEX-5 binding 0, proKLK7 act 15*, Runt-SMMHC FRET -2, KLK7 act conf 0 and EDANS-DABCYL int 1.
For COc1ccccc1N1C(=O)c2ccccc2NC1c1cc(OC)c(OC)c(OC)c1 (centres undefined) the results were MEX-5 binding 0, RanGTP-Impb inh -9, proKLK7 act 23*, KLK7 act conf 14* and EDANS-DABCYL int 15*.
Screening Cc1c(Br)c(=O)oc2c(Br)c(O)ccc12 returned Runt-CBFb FRET 21, MEX-5 binding 1, RanGTP-Impb inh 3, proKLK7 act 26*, Runt-SMMHC FRET 86*, KLK7 act conf 15* and EDANS-DABCYL int 25*.
For O=C1NC(=S)N(C(=O)c2ccc(F)cc2)/C1=C/c1cccnc1 the results were Runt-CBFb FRET -1, MEX-5 binding 1, RanGTP-Impb inh 10, proKLK7 act 0 and Runt-SMMHC FRET 0.
For COCC(=O)Nc1ccc(-c2cn3cccnc3n2)cc1 the results were Runt-CBFb FRET 0, MEX-5 binding 1, RanGTP-Impb inh 0, proKLK7 act 25*, Runt-SMMHC FRET 0, KLK7 act conf 63* and EDANS-DABCYL int 81*.
